From ChEMBL document CHEMBL3271984, “Antifungal activity of 4-substituted crotonic acid esters” (1976)
In brackets after ≈: the same amount, converted by molar mass.

Assays:
Format in all cases: functional
[1] = system: Trichophyton mentagrophytes; test: Antifungal activity against Trichophyton mentagrophytes ATCC 9129 assessed as growth inhibition at pH 7 incubated for 5 days in presence of 10% beef serum; conditions: ATCC 9129, 120 h, read-out: MIC100
How it was run: (§1)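 Agar dilution in Sabouraud dextrose agar at pH 5.6 or 7.0, with or without 10% beef serum. C. albicans and M. mucedo were incubated 20 h at 37°; A. niger and T. mentagrophytes 5 days at 28°. The value is the minimal µg/ml giving 100% inhibition. Steps were 1 µg/ml up to 10, 2 up to 20, then 10 up to 100 µg/ml maximum.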

Candida albicans [2] = test: Antifungal activity against Candida albicans ATCC 10231 assessed as growth inhibition at pH 5.6 incubated for 20 hrs in presence of 10% beef serum; conditions: ATCC 10231, 20 h, read-out: MIC100; how it was run: as §1
Mucor mucedo [3] = test: Antifungal activity against Mucor mucedo ATCC 7941 assessed as growth inhibition at pH 7 incubated for 20 hrs in presence of 10% beef serum; conditions: ATCC 7941, 20 h, read-out: MIC100; how it was run: as §1
Mucor mucedo [4] = test: Antifungal activity against Mucor mucedo ATCC 7941 assessed as growth inhibition at pH 7 incubated for 20 hrs in absence of 10% beef serum; conditions: ATCC 7941, 20 h, read-out: MIC100; how it was run: as §1
Mucor mucedo [5] = test: Antifungal activity against Mucor mucedo ATCC 7941 assessed as growth inhibition at pH 5.6 incubated for 20 hrs in absence of 10% beef serum; conditions: ATCC 7941, 20 h, read-out: MIC100; how it was run: as §1
Aspergillus niger [6] = test: Antifungal activity against Aspergillus niger ATCC 1004 assessed as growth inhibition at pH 5.6 incubated for 5 days in presence of 10% beef serum; conditions: ATCC 1004, 120 h, read-out: MIC100; how it was run: as §1
[7] = system: Trichophyton mentagrophytes; test: Antifungal activity against Trichophyton mentagrophytes ATCC 9129 assessed as ratio of cystine to compound at pH 7 incubated for 5 days in absence of 10% beef serum
How it was run: (§2)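 Sabouraud agar at pH 7.0 without beef serum. The toxicant was added at one increment above its minimal inhibitory level for each organism. Cystine, cysteine or glutathione was added at molar ratios of 1:1 to 10:1 versus toxicant, in 1-equiv steps. Plates were inoculated and incubated at 37° for 20 h (C. albicans, M. mucedo) or 28° for 5 days (A. niger, T. mentagrophytes), then scored for growth.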

[8] = system: Trichophyton mentagrophytes; test: Antifungal activity against Trichophyton mentagrophytes ATCC 9129 assessed as growth inhibition at pH 5.6 incubated for 5 days in absence of 10% beef serum; conditions: ATCC 9129, 120 h, read-out: MIC100; how it was run: as §1
Candida albicans [9] = test: Antifungal activity against Candida albicans ATCC 10231 assessed as growth inhibition at pH 5.6 incubated for 20 hrs in absence of 10% beef serum; conditions: ATCC 10231, 20 h, read-out: MIC100; how it was run: as §1
Candida albicans [10] = test: Antifungal activity against Candida albicans ATCC 10231 assessed as growth inhibition at pH 7 incubated for 20 hrs in presence of 10% beef serum; conditions: ATCC 10231, 20 h, read-out: MIC100; how it was run: as §1
Candida albicans [11] = test: Antifungal activity against Candida albicans ATCC 10231 assessed as ratio of cysteine to compound at pH 7 incubated for 20 hrs in absence of 10% beef serum; how it was run: as §2
Candida albicans [12] = test: Antifungal activity against Candida albicans ATCC 10231 assessed as ratio of cystine to compound at pH 7 incubated for 20 hrs in absence of 10% beef serum; how it was run: as §2
Aspergillus niger [13] = test: Antifungal activity against Aspergillus niger ATCC 1004 assessed as growth inhibition at pH 7 incubated for 5 days in absence of 10% beef serum; conditions: ATCC 1004, 120 h, read-out: MIC100; how it was run: as §1
Aspergillus niger [14] = test: Antifungal activity against Aspergillus niger ATCC 1004 assessed as ratio of glutathione to compound at pH 7 incubated for 5 days in absence of 10% beef serum; how it was run: as §2
Aspergillus niger [15] = test: Antifungal activity against Aspergillus niger ATCC 1004 assessed as ratio of cysteine to compound at pH 7 incubated for 5 days in absence of 10% beef serum; how it was run: as §2
Aspergillus niger [16] = test: Antifungal activity against Aspergillus niger ATCC 1004 assessed as growth inhibition at pH 5.6 incubated for 5 days in absence of 10% beef serum; conditions: ATCC 1004, 120 h, read-out: MIC100; how it was run: as §1
[17] = system: Trichophyton mentagrophytes; test: Antifungal activity against Trichophyton mentagrophytes ATCC 9129 assessed as ratio of cysteine to compound at pH 7 incubated for 5 days in absence of 10% beef serum; how it was run: as §2
Aspergillus niger [18] = test: Antifungal activity against Aspergillus niger ATCC 1004 assessed as ratio of cystine to compound at pH 7 incubated for 5 days in absence of 10% beef serum; how it was run: as §2
Mucor mucedo [19] = test: Antifungal activity against Mucor mucedo ATCC 7941 assessed as ratio of cystine to compound at pH 7 incubated for 20 hrs in absence of 10% beef serum; how it was run: as §2
Mucor mucedo [20] = test: Antifungal activity against Mucor mucedo ATCC 7941 assessed as growth inhibition at pH 5.6 incubated for 20 hrs in presence of 10% beef serum; conditions: ATCC 7941, 20 h, read-out: MIC100; how it was run: as §1
[21] = system: Trichophyton mentagrophytes; test: Antifungal activity against Trichophyton mentagrophytes ATCC 9129 assessed as ratio of glutathione to compound at pH 7 incubated for 5 days in absence of 10% beef serum; how it was run: as §2
Candida albicans [22] = test: Antifungal activity against Candida albicans ATCC 10231 assessed as growth inhibition at pH 7 incubated for 20 hrs in absence of 10% beef serum; conditions: ATCC 10231, 20 h, read-out: MIC100; how it was run: as §1
[23] = system: Trichophyton mentagrophytes; test: Antifungal activity against Trichophyton mentagrophytes ATCC 9129 assessed as growth inhibition at pH 5.6 incubated for 5 days in presence of 10% beef serum; conditions: ATCC 9129, 120 h, read-out: MIC100; how it was run: as §1
[24] = system: Trichophyton mentagrophytes; test: Antifungal activity against Trichophyton mentagrophytes ATCC 9129 assessed as growth inhibition at pH 7 incubated for 5 days in absence of 10% beef serum; conditions: ATCC 9129, 120 h, read-out: MIC100; how it was run: as §1
Mucor mucedo [25] = test: Antifungal activity against Mucor mucedo ATCC 7941 assessed as ratio of cysteine to compound at pH 7 incubated for 20 hrs in absence of 10% beef serum; how it was run: as §2
Candida albicans [26] = test: Antifungal activity against Candida albicans ATCC 10231 assessed as ratio of glutathione to compound at pH 7 incubated for 20 hrs in absence of 10% beef serum; how it was run: as §2
Aspergillus niger [27] = test: Antifungal activity against Aspergillus niger ATCC 1004 assessed as growth inhibition at pH 7 incubated for 5 days in presence of 10% beef serum; conditions: ATCC 1004, 120 h, read-out: MIC100; how it was run: as §1
Mucor mucedo [28] = test: Antifungal activity against Mucor mucedo ATCC 7941 assessed as ratio of glutathione to compound at pH 7 incubated for 20 hrs in absence of 10% beef serum; how it was run: as §2

MIC (Mucor mucedo [4])	MIC (Mucor mucedo [5])	MIC [8]	MIC [24]	Compound	Ratio [7]	Ratio [17]	Ratio (Mucor mucedo [19])	Ratio [21]	Ratio (Mucor mucedo [25])	Ratio (Mucor mucedo [28])	also measured
10 µg/mL (≈ 55.9 µM)	6 µg/mL (≈ 33.5 µM)	3 µg/mL (≈ 16.8 µM)	5 µg/mL (≈ 27.9 µM)	COC(=O)/C=C/CBr	>10	10	>10	9	4	8	MIC [1]: 6 µg/mL; MIC (Candida albicans [2]): 30 µg/mL; MIC (Mucor mucedo [3]): 14 µg/mL; MIC (Aspergillus niger [6]): 50 µg/mL; MIC (Candida albicans [9]): 30 µg/mL (≈ 168 µM); MIC (Candida albicans [10]): 30 µg/mL; Ratio (Candida albicans [11]): 2; Ratio (Candida albicans [12]): >10; MIC (Aspergillus niger [13]): 50 µg/mL (≈ 279 µM); Ratio (Aspergillus niger [14]): <1; Ratio (Aspergillus niger [15]): <1; MIC (Aspergillus niger [16]): 50 µg/mL (≈ 279 µM); Ratio (Aspergillus niger [18]): >10; MIC (Mucor mucedo [20]): 8 µg/mL; MIC (Candida albicans [22]): 30 µg/mL (≈ 168 µM); MIC [23]: 5 µg/mL; Ratio (Candida albicans [26]): 3; MIC (Aspergillus niger [27]): 60 µg/mL
80 µg/mL (≈ 547 µM)	70 µg/mL (≈ 479 µM)	90 µg/mL (≈ 616 µM)	70 µg/mL (≈ 479 µM)	COC(=O)/C=C/CSC	>10	<1	>10	<1	<1	<1	
